Measurements: ChEMBL document CHEMBL3734675, “Synthesis, antimycobacterial and antibacterial activity of fluoroquinolone derivatives containing an 3-alkoxyimino-4-(cyclopropylanimo)methylpyrrolidine moiety” (2015)
≈ marks a conversion by molar mass, not a printed value.

Legend:
Assay type in all cases: functional
Enterococcus faecium [1] = assay: Antibacterial activity against Enterococcus faecium 14-6 after 18 to 24 hrs by two-fold serial dilution method
Method in brief: (§1)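 Twofold serial dilution in agar media against Gram-positive and Gram-negative strains. Plates incubated at 35 °C for 18–24 h. MIC read as the lowest compound concentration giving complete inhibition of bacterial growth.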

Staphylococcus aureus [2] = assay: Antibacterial activity against methicillin-resistant Staphylococcus aureus 14-5 after 18 to 24 hrs by two-fold serial dilution method
Method in brief: (§2)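 Agar media, standard twofold serial dilution. MIC is the lowest concentration giving complete inhibition of bacterial growth after incubation at 35 °C for 18–24 h. Ciprofloxacin and levofloxacin were run as comparators.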

[3] = system: Staphylococcus epidermidis; assay: Antibacterial activity against methicillin-resistant Staphylococcus epidermidis 14-39 after 18 to 24 hrs by two-fold serial dilution method; method in brief: as §2
Staphylococcus aureus [4] = assay: Antibacterial activity against Staphylococcus aureus CMCC 26003 after 18 to 24 hrs by two-fold serial dilution method; method in brief: as §1
Klebsiella pneumoniae [5] = assay: Antibacterial activity against Klebsiella pneumoniae 14-4 after 18 to 24 hrs by two-fold serial dilution method; method in brief: as §1
Streptococcus pneumoniae = assay: Antibacterial activity against methicillin-resistant Streptococcus pneumoniae ATCC 19615 after 18 to 24 hrs by two-fold serial dilution method; method in brief: as §2
Enterococcus faecalis [6] = assay: Antibacterial activity against Enterococcus faecalis 14-2 after 18 to 24 hrs by two-fold serial dilution method; method in brief: as §1
Enterococcus faecium [7] = assay: Antibacterial activity against Enterococcus faecium 14-5 after 18 to 24 hrs by two-fold serial dilution method; method in brief: as §1
Klebsiella pneumoniae [8] = assay: Antibacterial activity against extended-spectrum beta-lactamase producing Klebsiella pneumoniae 14-19 after 18 to 24 hrs by two-fold serial dilution method; method in brief: as §1
Staphylococcus aureus [9] = assay: Antibacterial activity against methicillin-sensitive Staphylococcus aureus 14-3 after 18 to 24 hrs by two-fold serial dilution method; method in brief: as §1
[10] = system: Mycobacterium tuberculosis; assay: Antimycobacterial activity against Mycobacterium tuberculosis H37Rv ATCC 27294 incubated for 7 days by microplate Alamar Blue assay; settings: H37Rv ATCC 27294, 168 h
Method in brief: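 Fluorescence read-out. MIC is the lowest concentration that reduces fluorescence by at least 90% relative to the mean of replicate bacterium-only controls. Isoniazid and rifampicin were included as reference drugs.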

Escherichia coli [11] = assay: Antibacterial activity against Escherichia coli ATCC 25922 after 18 to 24 hrs by two-fold serial dilution method; method in brief: as §1
Pseudomonas aeruginosa [12] = assay: Antibacterial activity against Pseudomonas aeruginosa 14-9 after 18 to 24 hrs by two-fold serial dilution method; method in brief: as §1
Klebsiella pneumoniae [13] = assay: Antibacterial activity against Klebsiella pneumoniae 14-2 after 18 to 24 hrs by two-fold serial dilution method; method in brief: as §1
[14] = system: Staphylococcus epidermidis; assay: Antibacterial activity against methicillin-resistant Staphylococcus epidermidis 14-22 after 18 to 24 hrs by two-fold serial dilution method; method in brief: as §2
[15] = system: Staphylococcus epidermidis; assay: Antibacterial activity against methicillin-resistant Staphylococcus epidermidis 14-21 after 18 to 24 hrs by two-fold serial dilution method; method in brief: as §2
[16] = system: Staphylococcus epidermidis; assay: Antibacterial activity against methicillin-resistant Staphylococcus epidermidis 14-37 after 18 to 24 hrs by two-fold serial dilution method; method in brief: as §2
Escherichia coli [17] = assay: Antibacterial activity against extended-spectrum beta-lactamase producing Escherichia coli 14-2 after 18 to 24 hrs by two-fold serial dilution method; method in brief: as §1
Pseudomonas aeruginosa [18] = assay: Antibacterial activity against Pseudomonas aeruginosa ATCC 27853 after 18 to 24 hrs by two-fold serial dilution method; method in brief: as §1
Escherichia coli [19] = assay: Antibacterial activity against Escherichia coli 14-1 after 18 to 24 hrs by two-fold serial dilution method; method in brief: as §1
Pseudomonas aeruginosa [20] = assay: Antibacterial activity against Pseudomonas aeruginosa 14-14 after 18 to 24 hrs by two-fold serial dilution method; method in brief: as §1
Enterococcus faecalis [21] = assay: Antibacterial activity against Enterococcus faecalis 14-1 after 18 to 24 hrs by two-fold serial dilution method; method in brief: as §1
Klebsiella pneumoniae [22] = assay: Antibacterial activity against Klebsiella pneumoniae 14-3 after 18 to 24 hrs by two-fold serial dilution method; method in brief: as §1
Pseudomonas aeruginosa [23] = assay: Antibacterial activity against Pseudomonas aeruginosa 14-15 after 18 to 24 hrs by two-fold serial dilution method; method in brief: as §1
Klebsiella pneumoniae [24] = assay: Antibacterial activity against Klebsiella pneumoniae 14-1 after 18 to 24 hrs by two-fold serial dilution method; method in brief: as §1
Pseudomonas aeruginosa [25] = assay: Antibacterial activity against Pseudomonas aeruginosa 14-16 after 18 to 24 hrs by two-fold serial dilution method; method in brief: as §1
Escherichia coli [26] = assay: Antibacterial activity against extended-spectrum beta-lactamase producing Escherichia coli 14-1 after 18 to 24 hrs by two-fold serial dilution method; method in brief: as §1
[27] = system: Staphylococcus epidermidis; assay: Antibacterial activity against methicillin-sensitive Staphylococcus epidermidis 14-2 after 18 to 24 hrs by two-fold serial dilution method; method in brief: as §1
Klebsiella pneumoniae [28] = assay: Antibacterial activity against extended-spectrum beta-lactamase producing Klebsiella pneumoniae 14-18 after 18 to 24 hrs by two-fold serial dilution method; method in brief: as §1
Staphylococcus aureus [29] = assay: Antibacterial activity against methicillin-sensitive Staphylococcus aureus 14-4 after 18 to 24 hrs by two-fold serial dilution method; method in brief: as §1
Staphylococcus aureus [30] = assay: Antibacterial activity against methicillin-sensitive Staphylococcus aureus 14-1 after 18 to 24 hrs by two-fold serial dilution method; method in brief: as §1
Klebsiella pneumoniae [31] = assay: Antibacterial activity against extended-spectrum beta-lactamase producing Klebsiella pneumoniae 14-17 after 18 to 24 hrs by two-fold serial dilution method; method in brief: as §1
Staphylococcus aureus [32] = assay: Antibacterial activity against methicillin-resistant Staphylococcus aureus 14-4 after 18 to 24 hrs by two-fold serial dilution method; method in brief: as §2
Escherichia coli [33] = assay: Antibacterial activity against Escherichia coli 14-2 after 18 to 24 hrs by two-fold serial dilution method; method in brief: as §1
Enterococcus faecium [34] = assay: Antibacterial activity against Enterococcus faecium 14-2 after 18 to 24 hrs by two-fold serial dilution method; method in brief: as §1

Question: What does the source list for `CCO/N=C1/CN(c2nc3c(cc2F)c(=O)c(C(=O)O)cn3-c2nc(N)c(F)cc2F)CC1(C)CNC1CC1` (stereo not given)?
Answer: MIC (Enterococcus faecium [1]): 64 µg/mL (≈ 117 µM); MIC (Staphylococcus aureus [2]): 64 µg/mL (≈ 117 µM); MIC [3]: 64 µg/mL (≈ 117 µM); MIC (Staphylococcus aureus [4]): 0.5 µg/mL (≈ 0.917 µM); MIC (Klebsiella pneumoniae [5]): > 128 µg/mL; MIC (Streptococcus pneumoniae): 16 µg/mL (≈ 29.3 µM); MIC (Enterococcus faecalis [6]): 8 µg/mL (≈ 14.7 µM); MIC (Enterococcus faecium [7]): 128 µg/mL (≈ 235 µM); MIC (Klebsiella pneumoniae [8]): > 128 µg/mL; MIC (Staphylococcus aureus [9]): 16 µg/mL (≈ 29.3 µM); MIC90 [10]: 27.7 µg/mL (≈ 50.9 µM); MIC (Escherichia coli [11]): 32 µg/mL (≈ 58.7 µM); MIC (Pseudomonas aeruginosa [12]): 64 µg/mL (≈ 117 µM); MIC (Klebsiella pneumoniae [13]): > 128 µg/mL; MIC [14]: 128 µg/mL (≈ 235 µM); MIC [15]: 64 µg/mL (≈ 117 µM); MIC [16]: 128 µg/mL (≈ 235 µM); MIC (Escherichia coli [17]): > 128 µg/mL; MIC (Pseudomonas aeruginosa [18]): 128 µg/mL (≈ 235 µM); MIC (Escherichia coli [19]): > 128 µg/mL; MIC (Pseudomonas aeruginosa [20]): 128 µg/mL (≈ 235 µM); MIC (Enterococcus faecalis [21]): 64 µg/mL (≈ 117 µM); MIC (Klebsiella pneumoniae [22]): > 128 µg/mL; MIC (Pseudomonas aeruginosa [23]): 128 µg/mL (≈ 235 µM); MIC (Klebsiella pneumoniae [24]): > 128 µg/mL; MIC (Pseudomonas aeruginosa [25]): > 128 µg/mL; MIC (Escherichia coli [26]): 64 µg/mL (≈ 117 µM); MIC [27]: 128 µg/mL (≈ 235 µM); MIC (Klebsiella pneumoniae [28]): > 128 µg/mL; MIC (Staphylococcus aureus [29]): 4 µg/mL (≈ 7.33 µM); MIC (Staphylococcus aureus [30]): 32 µg/mL (≈ 58.7 µM); MIC (Klebsiella pneumoniae [31]): > 128 µg/mL; MIC (Staphylococcus aureus [32]): 64 µg/mL (≈ 117 µM); MIC (Escherichia coli [33]): 128 µg/mL (≈ 235 µM); MIC (Enterococcus faecium [34]): 128 µg/mL (≈ 235 µM)
